Measured values pooled from the literature.
Each line is one published result; the experiments were not run side by side.

| Structure (SMILES) | cell line | read-out | action | method | time | notes | IC50 [µM] |
| --- | --- | --- | --- | --- | --- | --- | --- |
| COc1cc2c3c(n(CCCNC(C)C)c(=O)c2cc1OC)-c1nc2c(cc1C3=O)OCO2 | HL-60 | cell growth or viability | – | MTS | 72 h | – | 0.328 |
| Cc1ccc(-c2cc(C(F)(F)F)nn2-c2ccc(S(N)(=O)=O)cc2)cc1 | RAW264.7 | NO release | inhibitor | Griess | 24 h | LPS-stimulated | > 20 |
| COc1cc2c3c(n(CCCN4CCOCC4)c(=O)c2cc1OC)-c1nc2c(cc1C3=O)OCO2 | HL-60 | cell growth or viability | – | MTS | 72 h | – | > 2 |
| CC(C)c1ccccc1[C@@H]1CCCN1C1CC2(CCN(c3ccc(C(=O)NS(=O)(=O)c4ccc(NC[C@H]5CC[C@](C)(O)CC5)c([N+](=O)[O-])c4)c(Oc4cnc5[nH]ccc5c4)c3)CC2)C1 | HL-60 | cell growth or viability | – | ATP luminescence | 48 h | – | 0.381 |
| COc1cc2c(NC3CCN(CCCC(=O)NCCCCCCCCCCCC(=O)N[C@H](C(=O)N4C[C@H](O)C[C@H]4C(=O)NCc4ccc(-c5scnc5C)cc4)C(C)(C)C)CC3)nc(N3CCC(F)(F)CC3)nc2cc1OCCCN1CCCC1 | NCI-H1299 | cell growth or viability | – | CCK-8 | 8 days | – | 5 |
| CCOc1ccc(C(=O)Nc2ccc(S(N)(=O)=O)c(OC)c2)cc1 | RAW264.7 | cell growth or viability | – | MTT | 48 h | – | > 100 |
| CC#CCOc1ccc(/C=C/c2cc(OC)cc(OC)c2-c2cnnn2C(=O)NC(C)C)cc1 | RAW264.7 | NO release | inhibitor | Griess | 24 h | LPS-stimulated | 5.5 |
| COc1cc(NC(=O)c2ccc(C#N)cc2)ccc1S(N)(=O)=O | RAW264.7 | cell growth or viability | – | MTT | 48 h | – | > 100 |
| CC1(C)CCC(CN2CCN(c3ccc(C(=O)NS(=O)(=O)c4ccc(NCC5CCOCC5)c([N+](=O)[O-])c4)c(Oc4cnc5[nH]ccc5c4)c3)CC2)=C(c2ccc(Cl)cc2)C1 | Maver1 | cell growth or viability | – | ATP luminescence | 48 h | – | 0.0065 |
| COc1cc(NC(=O)c2ccco2)ccc1S(N)(=O)=O | RAW264.7 | cell growth or viability | – | MTT | 48 h | – | > 100 |
| C=C(F)C(=O)N1CCN(c2nc(OC[C@@H]3CCCN3C)nc3c2CCN(c2cccc4cccc(Cl)c24)C3)C[C@@H]1CC#N | Lu-65 | cell growth or viability | – | ATP luminescence | – | 3D culture | 0.00188 |
| COc1ccc(NC(=O)C2=C(C)NC(C)=C(C(=O)Nc3ccc(OC)cc3OC)C2c2cccc(Cl)c2)c(OC)c1 | Vero | cell growth or viability | – | MTT | – | – | 67.5 |
| CC#CCOc1ccc(/C=C/c2cc(OC)cc(OC)c2-c2cnnn2C(=O)NCCc2ccccc2)cc1 | RAW264.7 | NO release | inhibitor | Griess | 24 h | LPS-stimulated | 6.1 |
| COc1ccc(NC(=O)C2=C(C)NC(C)=C(C(=O)Nc3cc(OC)c(Cl)cc3OC)C2c2cccc(Cl)c2)c(OC)c1 (centres unmarked) | Vero | cell growth or viability | – | MTT | – | – | 49.6 |
| COc1cc(NC(=O)c2cccc(C)c2)ccc1S(N)(=O)=O | RAW264.7 | cell growth or viability | – | MTT | 48 h | – | > 100 |
| COc1cccc2c1C(=O)c1c(O)c3c(c(O)c1C2=O)C[C@@](O)(C(=O)CO)C[C@@H]3O[C@H]1C[C@H](N)[C@H](O)[C@H](C)O1 | NCI-H1299 | cell growth or viability | – | MTT | 72 h | – | 0.77 |
| COc1ccc(NC(=O)C2=C(C)NC(C)=C(C(=O)Nc3ccc(OC)cc3OC)C2c2ccc(O)cc2)c(OC)c1 | Vero | cell growth or viability | – | MTT | – | – | 70.3 |
